Experimental findings from ChEMBL document CHEMBL1135463 (J Med Chem, 2002) are described below.

One assay deals with BXPC-3. The assay can be described thus: In vitro growth inhibition of BXPC-3 (human pancreatic adenocarcinoma) cell line. The format is functional.
A further assay concerns DU-145. The assay can be described thus: In vitro growth inhibition of DU-145 (human prostate carcinoma) cell line. The format is functional.
In assay [1] the test system is KM-20L2. Nature of the assay: In vitro growth inhibition of KM20L2 cell line. The format is functional. Particulars: Homo sapiens.
A short description of assay [2]: In vitro growth inhibition of NCI-H460 (human non-small cell lung carcinoma) cell line. The format is functional.
The test system of assay [3] is P388. Nature of the assay: In vitro inhibition of P388 (murine leukemia) cell proliferation. The format is functional. The settings on record: Mus musculus, read-out: ED50 (the source's name).
For assay [4], the system named is SF-268. The assay can be described thus: In vitro growth inhibition of central nervous system SF-268 cell line. Particulars: Homo sapiens. The format is functional.
For another assay, the system named is MCF7. Nature of the assay: Cell growth inhibition of breast MCF-7 cells, expressed as 50% reduction in the net protein increase. Particulars: Homo sapiens. The format is functional.
Assay [5] relates to KM-20L2. Nature of the assay: Cell growth inhibition of colon KM20L2 cells, expressed as 50% reduction in the net protein increase. The format is functional. Particulars: Homo sapiens. A digest of the protocol: (§1)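 Human tumour lines kept in 5% FBS/RPMI-1640, plated and incubated 24 h before compound dilutions were added. Exposure 48 h, then TCA fixation, washing and sulforhodamine B staining, with optical density read on a plate reader. GI50 is the concentration giving a 50% reduction in net protein increase, calculated from the OD data.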

The next assay deals with NCI-H460. Nature of the assay: Cell growth inhibition of lung-NSC NCI-H460 cells, expressed as 50% reduction in the net protein increase. The format is functional. The settings on record: Homo sapiens. A digest of the protocol:
as §1

For assay [6], the system named is P388. Nature of the assay: Evaluated for cell growth inhibition of the mouse leukemia P388 cells in 10% horse serum/Fisher media. The format is functional. The settings on record: read-out: ED50 (the source's name). A digest of the protocol: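 Murine P388 leukaemia cells grown in 10% horse serum/Fisher medium, incubated 24 h, then compound dilutions added. After 48 h, cells counted on a Coulter Z1 particle counter and the ED50 for growth inhibition calculated.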

Assay [7] concerns SF-268. Nature of the assay: Cell growth inhibition of central nervous system (CNS) SF-268 cells, expressed as 50% reduction in the net protein increase. The format is functional. The settings on record: Homo sapiens. A digest of the protocol: as §1
Another assay has as its target Tubulin (Bos taurus, UniProt Q6B856+Q862L2+Q862F3). The assay can be described thus: Inhibition of tubulin polymerization reported as IC50. The format is functional. A digest of the protocol: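 Tubulin at 10 µM with a range of drug concentrations. Extent of assembly read after 20 min at 30 °C. IC50 taken from the concentration needed to halve assembly.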
For assay [8], the target named is T1, Tubulin (Bos taurus) (UniProt Q6B856+Q862L2+Q862F3). Nature of the assay: Inhibition of radiolabeled [3H]colchicine binding to tubulin at a concentration of 2 uM of the compound. The format is protein assay. The procedure, abridged: (§2)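 [3H]colchicine 5.0 µM incubated with tubulin 1.0 µM plus inhibitor at the stated level, 10 min at 37 °C, then colchicine binding measured. Reported as percent inhibition.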

For assay [9], the target named is T1, Tubulin (Bos taurus). Nature of the assay: Inhibition of radiolabeled [3H]colchicine binding to tubulin at a concentration of 5 uM of the compound. The format is protein assay. The procedure, abridged: as §2
For assay [10], the system named is Micrococcus luteus. Nature of the assay: the minimum inhibitory concentration (MIC) that inhibits all visible growth of the Micrococcus luteus (bacteria). The format is functional. The procedure, abridged:
(§3)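 Broth microdilution following NCCLS reference methods (M7-A4 for aerobic bacteria, the yeast broth dilution standard for fungi). MIC is the lowest compound concentration giving optically clear wells, with no visible growth of the test organism.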

The subject of a further assay is Streptococcus pneumoniae. Nature of the assay: The minimum inhibitory concentration (MIC) that inhibits all visible growth of the Streptococcus pneumoniae (bacteria). The format is functional. The procedure, abridged: as §3
The subject of the next assay is Candida albicans. Nature of the assay: The minimum inhibitory concentration (MIC) that inhibits all visible growth of the Candida albicans (fungus) at 64 ug/mL; NI is no inhibition. The format is functional, organism-based. A digest of the protocol:
as §3

In another assay the test system is Cryptococcus neoformans. Nature of the assay: Minimum inhibitory concentration (MIC) that inhibits all visible growth of the Cryptococcus neoformans (fungus) at 64 ug/mL; NI is no inhibition. The format is functional, organism-based. A digest of the protocol:
as §3

The test system of a further assay is Enterobacter cloacae. The assay can be described thus: The minimum inhibitory concentration (MIC) that inhibits all visible growth of the Enterobacter cloacae (bacteria) at 64 ug/mL; NI is no inhibition. The format is functional, organism-based. The procedure, abridged: as §3
In another assay the test system is Escherichia coli. Nature of the assay: The minimum inhibitory concentration (MIC) that inhibits all visible growth of the Escherichia coli (bacteria) at 64 ug/mL; NI is no inhibition. The format is functional, organism-based. The procedure, abridged:
as §3

Another assay deals with Enterococcus faecalis. The assay can be described thus: The minimum inhibitory concentration (MIC) that inhibits all visible growth of the Enterococcus faecalis (bacteria) at 64 ug/mL; NI is no inhibition. The format is functional, organism-based. The procedure, abridged:
as §3

In assay [11] the test system is Micrococcus luteus. Nature of the assay: The minimum inhibitory concentration (MIC) that inhibits all visible growth of the Micrococcus luteus (bacteria) at 64 ug/mL; NI is no inhibition. The format is functional, organism-based. A digest of the protocol:
as §3

A further assay concerns Neisseria gonorrhoeae. The assay can be described thus: The minimum inhibitory concentration (MIC) that inhibits all visible growth of the Neisseria gonorrhoeae (bacteria). The format is functional. A digest of the protocol:
as §3

The next assay deals with Staphylococcus aureus. Nature of the assay: The minimum inhibitory concentration (MIC) that inhibits all visible growth of the Staphylococcus aureus (bacteria) at 64 ug/mL; NI is no inhibition. The format is functional, organism-based. A digest of the protocol:
as §3

In assay [12] the test system is Stenotrophomonas maltophilia. The assay can be described thus: The minimum inhibitory concentration (MIC) that inhibits all visible growth of the Stenotrophomonas maltophilia (bacteria) at 64 ug/mL; NI is no inhibition. The format is functional, organism-based. A digest of the protocol: as §3

SMILES strings stand for the structures. pIC50: −log10 of the molar value. Values after ≈ are worked out from the molar mass of the structure shown. Active and inactive are the calls of the source. No cut-off for these calls is given here. Where only a bound is given, the exact number is not on record here.

As for `COc1ccc(C(=O)c2cc(O)cc(O)c2)cc1`, the GI50 – broadly, the concentration giving 50% growth inhibition – worked out at 21.2 µg/mL (≈ 86.8 µM) in the assay with BXPC-3; 15 µg/mL (≈ 61.4 µM) with DU-145; 24.5 µg/mL (≈ 100 µM) in the assay on KM-20L2 [1]; 16.6 µg/mL (≈ 68 µM) in [2]; 24.5 µg/mL (≈ 100 µM) in the assay with SF-268 [4]; 21.7 µg/mL (≈ 88.8 µM) in the assay on MCF7. For the same molecule, in the assay on P388 [3], the EC50 is 17.8 µg/mL (≈ 72.9 µM).
For `Oc1ccc(/C=C\c2cc(O)cc(O)c2)cc1` [CIS-RESVERATROL], the GI50 in the assay with BXPC-3 amounted to 15.5 µg/mL (≈ 67.9 µM); in the assay with DU-145, 10.2 µg/mL (≈ 44.7 µM); in the assay on KM-20L2 [1], 22 µg/mL (≈ 96.4 µM); in assay [2], 13.2 µg/mL (≈ 57.8 µM); with SF-268 [4] it was 5 µg/mL (≈ 21.9 µM); in the assay with MCF7, 14.8 µg/mL (≈ 64.8 µM). The EC50 in the assay with P388 [3] was 24.4 µg/mL (≈ 107 µM).
For `COc1cc(/C=C\c2ccc(OP(=O)(OCc3ccccc3)OCc3ccccc3)cc2)cc(OC)c1`, the GI50 with BXPC-3 was 5.4 µg/mL (≈ 10.5 µM); with DU-145 it was 35.6 µg/mL (≈ 68.9 µM); in the assay on KM-20L2 [1], 24.7 µg/mL (≈ 47.8 µM); in assay [2], 10.7 µg/mL (≈ 20.7 µM); in the assay on SF-268 [4], 38.5 µg/mL (≈ 74.5 µM); in the assay with MCF7, 9 µg/mL (≈ 17.4 µM). For the same molecule, the EC50 in the assay with P388 [3] was found to be 4.45 µg/mL (≈ 8.62 µM).
For the molecule `COc1ccc(C(=O)c2cc(OC)c(OC)c(OC)c2)cc1O` [PHENSTATIN], the GI50 in the assay with KM-20L2 [5] is 0.04 µg/mL (≈ 0.126 µM); in the assay on NCI-H460, 0.0057 µg/mL (≈ 0.0179 µM); in the assay with SF-268 [7], 0.052 µg/mL (≈ 0.163 µM). For the same molecule, the EC50 in the assay on P388 [6] worked out at 0.0033 µg/mL (≈ 0.0104 µM). In addition, the pIC50 (usually the IC50 on a negative log10 scale, so that one unit is a factor of ten) against Tubulin is 5.96. Besides, the inhibition (as a rule, how much of the control response was suppressed) at Tubulin (Bos taurus) [8] is 73%; on Tubulin (Bos taurus) [9], 85%.
As to `COc1ccc(/C=C/c2cc(O)cc(OC)c2)cc1`, in the assay on Micrococcus luteus [10], the MIC (usually the lowest concentration that inhibits growth of the organism) is 16 µg/mL (≈ 62.4 µM). For the same molecule, the EC50 in the assay with P388 [3] came to 31.5 µg/mL (≈ 123 µM).
Turning to `COc1ccc(C(O)c2cc(OC)cc(OC)c2)cc1` (stereo not drawn), the GI50 in the assay with BXPC-3 worked out at 16.1 µg/mL (≈ 58.7 µM); with DU-145, 23.2 µg/mL (≈ 84.6 µM); in the assay on KM-20L2 [1], 21 µg/mL (≈ 76.6 µM); in assay [2], 21.7 µg/mL (≈ 79.1 µM); with SF-268 [4], 23.3 µg/mL (≈ 84.9 µM). Also, the EC50 with P388 [3] is 20.2 µg/mL (≈ 73.6 µM).
Turning to `O=C(c1ccc(O)cc1)c1cc(O)cc(O)c1`, the 50% growth inhibitory concentration (GI50) stood at 20.5 µg/mL (≈ 89 µM) in the assay on BXPC-3; 15 µg/mL (≈ 65.2 µM) with DU-145; 24.5 µg/mL (≈ 106 µM) with KM-20L2 [1]; 25 µg/mL (≈ 109 µM) in [2]; 22.3 µg/mL (≈ 96.9 µM) with SF-268 [4]; 30.6 µg/mL (≈ 133 µM) with MCF7. Further, in the assay on P388 [3], the EC50 is greater than 100 µg/mL. The molecule also had an MIC against Streptococcus pneumoniae of 64 µg/mL (≈ 278 µM).
Take `COc1cc(O)cc(C(=O)c2ccc(O)cc2)c1`: the GI50 came to 21.7 µg/mL (≈ 88.8 µM) in the assay on BXPC-3; 16.5 µg/mL (≈ 67.6 µM) in the assay on DU-145; 31.6 µg/mL (≈ 129 µM) in the assay with KM-20L2 [1]; 12.1 µg/mL (≈ 49.5 µM) in assay [2]; 26.4 µg/mL (≈ 108 µM) with SF-268 [4]; 26.8 µg/mL (≈ 110 µM) in the assay with MCF7. In addition, the MIC entry in the assay with Candida albicans, in the assay with Cryptococcus neoformans, in the assay with Enterobacter cloacae, in the assay on Escherichia coli, with Enterococcus faecalis and in the assay on Micrococcus luteus [11] was “inactive” in each case. Besides, the MIC result (in the assay on Staphylococcus aureus; in assay [12]) was “inactive” each time. Besides, the MIC in the assay on Neisseria gonorrhoeae stood at 32 µg/mL (≈ 131 µM); in the assay on Streptococcus pneumoniae, 64 µg/mL (≈ 262 µM). For the same molecule, in the assay on P388 [3], the EC50 came to 26.2 µg/mL (≈ 107 µM).
In assay [2], `COc1ccc(/C=C\c2cc(O)cc(OC)c2)cc1` registered a GI50 of 0.72 µg/mL (≈ 2.81 µM). Also, the EC50 in the assay with P388 [3] was determined as 3.82 µg/mL (≈ 14.9 µM).
